Test results: PMC3604071 (Nature chemical biology, 2013)
“Also recorded” adds a separate entry of the source.

Legend:
[1] = system: Shh signaling (Gli1 activation) in NIH 3T3 cells; experiment: Gli-responsive luciferase reporter assay in Shh-transfected NIH 3T3 cells; assay type: cell-based; conditions: for Gli-responsive luciferase activation (FL/RL ratio): NIH 3T3 cells cotransfected with Shh, 10 μM, 24 h
How it was run: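 NIH 3T3 cells cotransfected with pRL-TK, 8XGliBS-firefly luciferase (or mutant reporter) and Shh plasmids. Seeded 24 h later at 1×10^6 cells/well and grown to confluence. Treated 24 h with DMSO or 10 μM test compound. Firefly and Renilla luciferase measured in lysates; FL/RL ratio normalized to DMSO-treated cells.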

[2] = molecular target: Hhat (Homo sapiens, UniProt Q5VTY9); experiment: RU-SKI 43 inhibition kinetics with purified Hhat and ShhN; assay type: biochemical; conditions: Ki with respect to 125I-iodo-palmitoylCoA, noncompetitive inhibitor; purified Hhat, 125I-iodo-palmitoylCoA titrated, 38μM ShhN
Chain of Hhat (Q5VTY9 whole entry): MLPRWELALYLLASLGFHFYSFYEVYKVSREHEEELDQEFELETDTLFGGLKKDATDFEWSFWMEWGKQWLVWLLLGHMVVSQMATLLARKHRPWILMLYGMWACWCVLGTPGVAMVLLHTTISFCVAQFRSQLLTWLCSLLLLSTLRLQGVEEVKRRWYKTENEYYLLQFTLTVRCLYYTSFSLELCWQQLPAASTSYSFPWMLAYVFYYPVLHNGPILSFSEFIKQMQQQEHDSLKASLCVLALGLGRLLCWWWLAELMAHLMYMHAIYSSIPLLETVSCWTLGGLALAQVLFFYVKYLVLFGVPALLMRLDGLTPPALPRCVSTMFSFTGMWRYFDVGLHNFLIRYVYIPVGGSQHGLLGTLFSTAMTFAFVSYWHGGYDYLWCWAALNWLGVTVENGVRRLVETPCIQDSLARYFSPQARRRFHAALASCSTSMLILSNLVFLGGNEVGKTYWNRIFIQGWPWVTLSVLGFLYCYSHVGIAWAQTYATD

[3] = system: Hhat-mediated Shh palmitoylation in COS-1 cells; experiment: Shh palmitoylation in COS-1 cells; assay type: cell-based
How it was run: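 COS-1 cells transfected with Shh and HA-Hhat given test compound or DMSO overnight or from the start of […] serum starvation (DMEM, 2% dialyzed FCS). Labeled 4 h at 37°C with 15–30 μCi/ml 125I-iodo-palmitate. Lysed in RIPA, ultracentrifuged, immunoprecipitated 16 h at 4°C, SDS-PAGE with western blot and phosphorimaging. Duplicates, repeated at least three times.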

[4] = system: palmitoylation of H-Ras; experiment: H-Ras palmitoylation in COS-1 cells; assay type: cell-based; conditions: COS-1 cells expressing H-Ras N17
How it was run: (§1)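 COS-1 cells co-transfected with Shh and HA-Hhat plus H-Ras or Fyn. Test compound or DMSO was added the night before or at the start of serum starvation. Cells were starved 1 h in DMEM with 2% dialyzed FCS, then labeled with 15–30 μCi/ml 125I-iodo-palmitate for 4 h at 37°C. Lysates in RIPA were cleared at 100,000xg, immunoprecipitated 16 h at 4°C, run on 12.5% SDS-PAGE and phosphorimaged. Duplicates, repeated ≥3 times.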

[5] = system: palmitoylation of Fyn; experiment: Fyn palmitoylation in COS-1 cells; assay type: cell-based; conditions: COS-1 cells expressing Fyn
How it was run: as §1

[6] = system: myristoylation of c-Src; experiment: c-Src myristoylation in COS-1 cells; assay type: cell-based; conditions: COS-1 cells expressing c-Src
How it was run: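 COS-1 cells were transfected with Shh, HA-Hhat and Src, with test compound or DMSO added the night before or at the start of starvation. After 1 h starvation in DMEM with 2% dialyzed FCS, 30 μCi/ml 125I-iodo-tridecanoate was added for 4 h at 37°C. RIPA lysates were cleared at 100,000xg, immunoprecipitated overnight at 4°C, resolved on 12.5% SDS-PAGE and quantified by phosphorimager. Duplicates, ≥3 repeats.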

[7] = molecular target: T1, Porcupine (Mus musculus, UniProt Q9JJJ7); experiment: Wnt3a fatty acylation by Porcupine in L Wnt-3a cells; assay type: cell-based; conditions: Mouse L Wnt-3a cells, FLAG-Porcupine
T1 sequence (Q9JJJ7 1-461): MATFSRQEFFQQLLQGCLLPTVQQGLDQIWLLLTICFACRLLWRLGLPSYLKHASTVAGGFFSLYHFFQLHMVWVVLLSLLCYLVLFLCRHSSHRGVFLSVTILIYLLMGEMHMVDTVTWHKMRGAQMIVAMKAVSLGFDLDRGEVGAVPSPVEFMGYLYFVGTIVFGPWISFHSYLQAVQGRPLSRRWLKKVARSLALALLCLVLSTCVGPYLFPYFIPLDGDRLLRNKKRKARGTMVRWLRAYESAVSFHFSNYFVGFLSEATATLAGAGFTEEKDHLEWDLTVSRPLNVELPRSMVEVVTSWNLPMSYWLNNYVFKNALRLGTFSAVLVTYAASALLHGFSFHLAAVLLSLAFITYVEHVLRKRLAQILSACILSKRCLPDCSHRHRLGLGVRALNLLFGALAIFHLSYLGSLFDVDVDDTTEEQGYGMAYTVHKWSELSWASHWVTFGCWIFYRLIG
How it was run: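 Mouse L-Wnt3a cells transfected with 6 μg FLAG-Porcupine or empty vector. After 48 h, serum-starved 3 h in DMEM with 2% dialyzed FCS plus DMSO, 10 μM test compound or 100 nM reference Porcupine inhibitor. Labeled 6 h with 40 μCi 125I-iodo-pentadecanoate. Wnt3a and FLAG-Porcupine immunoprecipitated 16 h at 4°C, then SDS-PAGE, western blot, phosphorimaging. Duplicates, repeated three times.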

[8] = system: Shh and Hhat in COS-1 cells; experiment: Shh autoprocessing, Shh/Hhat levels and localization in COS-1 cells; assay type: cell-based; conditions: 10µM, 5h
How it was run: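 COS-1 cells were transfected with Shh and HA-Hhat and reseeded on coverslips after 24 h. A day later they were fixed in 4% paraformaldehyde for 20 min and permeabilized with 0.2% Triton X-100. After blocking in 3% BSA, cells took rabbit anti-Shh (1:100) and mouse anti-HA (1:200) for 1 h, then Alexa-conjugated secondaries and Hoechst for 45 min. Confocal imaging at 63X: 5–10 images per slide, ≥2 slides per condition, three experiments. Protein levels by Western blot.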

[9] = system: Gli1 activation in Shh Light II cells; experiment: Gli luciferase reporter assay in Shh Light II cells; assay type: cell-based; conditions: 10 μM RU-SKI 43, 24 h
How it was run: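 Shh Light II cells (stable Gli1 luciferase reporter) grown to confluence, moved to 0.5% serum medium, and exposed 24 h to DMSO or 10 μM test compound, with or without 100 nM SAG or 1 μg/mL Shh (C24II). Dual firefly/Renilla luciferase read in lysates. FL/RL ratio normalized to cells given DMSO or compound alone; experiment done at least twice.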

[10] = system: Shh signaling in SuFu−/− cells; experiment: Gli luciferase reporter assay in SuFu-/- cells; assay type: cell-based, murine; conditions: 10 μM, 24h
How it was run: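 SuFu−/− mouse embryonic fibroblasts transfected with wild-type or mutant 8XGliBS-firefly luciferase plus pRL-TK Renilla plasmids. Reseeded 24 h later, grown to confluence, then given DMSO or 10 μM test compound for 24 h. Dual luciferase measured in lysates as FL/RL ratio; mean ± SD (n=2–4), experiment run at least twice.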

[11] = system: paracrine Shh signaling in C3H10T1/2 cells; experiment: C3H10T1/2 alkaline phosphatase reporter assay; assay type: cell-based
How it was run: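 C3H10T1/2 reporter cells and COS-1 cells transfected with HA-Hhat and Shh plasmids plated alone or cocultured (4:1), 24 h at 37°C. Medium then switched to DMSO or 10 μM test compound for 72 h, with re-addition at 48 h. Alkaline phosphatase measured in lysates with a fluorogenic FDP substrate kit, read over 30 min at 5-min intervals; mean ± SD, n=3.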

[12] = Half-life in mouse plasma after IV administration; assay type: in vivo

With Cc1c(C(=O)Nc2ccc(N3C[C@@H](C)O[C@@H](C)C3)nc2)cccc1-c1ccc(OC(F)(F)F)cc1 [LDE225, reference compound] as the molecule, how does the “Gli-responsive luciferase activation (FL/RL ratio)” value [1] read?
The value was “blocked luciferase activation”.

Which Ki [2] does the source give for CCC(C)CNCC(=O)N1CCc2sccc2C1COc1cccc(C)c1 (stereo not shown) [RU-SKI 43, 2-((2-methylbutyl)amino)-1-(4-((m-tolyloxy)methyl)-6,7-dihydrothieno[3,2-c]pyridin-5(4H)-yl)ethanone] here?
The Ki was 6.9 µM.

What about the “Inhibition of Shh palmitoylation in cells” value ([3]; COS-1 cells expressing HA-Hhat and Shh, 0, 10 or 20 μM, 5 h) of the same molecule?
The value was “Dose-dependent inhibition”.

And the “Radiolabel incorporation into ShhN in cells” value ([3]; COS-1 cells expressing HA-Hhat and Shh, 25 μM compound, 16 h)?
Its value is “strongly inhibited”.

What about the “Palmitoylation of Shh by endogenous Hhat” value ([3]; COS-1 cells transfected with Shh only, 10 µM) of the same molecule?
Its value is “inhibited”.

And the “Effect of Hhat overexpression on inhibition of Shh palmitoylation” value ([3]; transfected COS-1 cells, increasing amounts of Hhat, 10µM)?
Its value is “reduced the ability of RU-SKI 43 to inhibit Shh palmitoylation”.

And the “Effect of Porcupine overexpression on inhibition of Shh palmitoylation” value ([3]; transfected COS-1 cells, increasing amounts of Porcupine, 10µM)?
The value was “no effect”.

And the “Palmitoylation of H-Ras” value [4]?
Its value is “Neither palmitoylation of H-Ras and Fyn nor myristoylation of c-Src was affected”.

And the “Palmitoylation of Fyn” value [5]?
The value was “Neither palmitoylation of H-Ras and Fyn nor myristoylation of c-Src was affected”.

And the “Myristoylation of c-Src” value [6]?
The value was “Neither palmitoylation of H-Ras and Fyn nor myristoylation of c-Src was affected”.

What about the “Fatty acylation of Wnt3a by Porcupine” value ([7]; 10 μM) of the same molecule?
The value was “does not inhibit Porcupine; also recorded: no effect”.

What about the “Shh autoprocessing, steady-state levels of Shh and Hhat, subcellular localization of Shh and Hhat” value [8] of the same molecule?
The value was “did not alter”.

What about the “Gli-responsive luciferase activation (FL/RL ratio)” value [1] of the same molecule?
The value was “blocks Gli activation; also recorded: blocked luciferase activation”.

And the “Rescue of the inhibitory effect with SAG or Shh (C24II)” value ([1]; Shh-transfected NIH 3T3 cells, 10µM RU-SKI 43 with 100nM SAG or 1µg/mL Shh (C24II), 24h)?
Its value is “not able to rescue”.

What about the “Effect on activation of Gli1 by SAG” value ([9]; 100 nM SAG) of the same molecule?
The value was “does not affect exogenous Shh pathway activation; also recorded: no effect”.

What about the “Effect on activation of Gli1 by recombinant Shh (C24II)” value ([9]; 1μg/mL Shh (C24II)) of the same molecule?
The value was “does not affect exogenous Shh pathway activation; also recorded: no effect”.

What about the “Effect on Shh signaling in SuFu−/− cells” value [10] of the same molecule?
The value was “does not affect Shh pathway activation; also recorded: no effect”.

And the “Alkaline phosphatase (AP) activity” value ([11]; C3H10T1/2 cocultured with COS-1 expressing Shh and Hhat, 10 μM, 72h)?
The value was “blocks paracrine Shh signaling; also recorded: reduced to baseline”.

What about the half-life [12] of the same molecule?
The half-life was 17 min.

Which “Gli1 activation in untreated Shh-expressing cells” value ([1]; Shh-expressing NIH 3T3 cells, 100nM SAG) does the source give for CNC1CCC(N(Cc2cccc(-c3ccncc3)c2)C(=O)c2sc3ccccc3c2Cl)CC1 (stereo not shown) [SAG, reference compound] here?
The value was “neither SAG (Supplementary Fig. 8) nor overexpression of Smo[17] activated Gli1 to levels higher than those achieved with Shh alone”.

With Cc1cc(-c2ccc(CC(=O)Nc3ccc(-c4cccnc4)cc3)cc2)ccn1 [Wnt C59, reference compound] as the molecule, how does the “Fatty acylation of Wnt3a by Porcupine” value ([7]; 100 nM) read?
The value was “blocked radiolabel incorporation”.

B1: Noggin: the BMP inhibitor Noggin (protein, UniProt Q13253 28-232, looked up)
Noggin: QHYLHIRPAPSDNLPLVDLIEHPDPIFDPKEKDLNETLLRSLLGGHYDPGFMATSPPEDRPGGGGGAAGGAEDLAELDQLLRQRPSGAMPSEIKGLEFSEGLAQGKKQRLSKKLRRKLQMWLWSQTFCPVLYAWNDLGSRFWPRYVKVGSCFSKRSCSVPEGMVCKPSKSVHLTVLRWRCQRRGGQRCGWIPIQYPIISECKCSC
For B1, which “Alkaline phosphatase (AP) activity” value ([11]; BMP inhibitor control, concentration not given) is on record?
Its value is “no effect”.
